The target of assay [1] is Opioid receptors; delta & kappa (Homo sapiens) (UniProt P41145+P41143). The experiment in a line: Selectivity for kappa opioid receptor over delta opioid receptor. The class given is protein assay.
The target in assay [2] is T1, Delta-type opioid receptor (Homo sapiens, UniProt P41143). Kind of assay: Antagonist activity at human delta opioid receptor expressed in CHO cells by [35S]GTP-gamma-S binding assay. Format: functional, cell-based. An outline of the steps: (§1)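 Antagonism is measured in a [35S]GTP-γ-S binding assay in CHO cells stably transfected with human δ, κ or µ opioid receptor cDNA. Result is given as Ke, the mean ± SD of at least two independent determinations. Test compounds come from 10 mM stocks in 100% DMSO + 10 mM 2-mercaptoethanol, stored at -80 °C. They are diluted in buffer containing 1 mg/mL BSA.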
T1 sequence (P41143 whole entry): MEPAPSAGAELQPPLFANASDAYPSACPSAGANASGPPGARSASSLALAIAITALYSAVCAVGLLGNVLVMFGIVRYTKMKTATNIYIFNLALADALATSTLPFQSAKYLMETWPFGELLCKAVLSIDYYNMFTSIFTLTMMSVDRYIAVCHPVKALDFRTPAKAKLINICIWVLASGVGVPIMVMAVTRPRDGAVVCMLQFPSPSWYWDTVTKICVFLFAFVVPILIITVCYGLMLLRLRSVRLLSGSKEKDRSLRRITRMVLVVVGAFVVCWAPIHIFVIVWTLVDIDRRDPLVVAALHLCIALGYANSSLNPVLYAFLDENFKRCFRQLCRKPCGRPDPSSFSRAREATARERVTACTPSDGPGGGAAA
On the technique in general: GTPγS is a poorly hydrolysed GTP analogue; its binding reports G protein activation.

Assay [3] has as its target T2, Mu-type opioid receptor (Homo sapiens, UniProt P35372). Kind of assay: Displacement of [125I]IOXY from human mu opioid receptor expressed in CHO cells. The class given is cell-based. An outline of the steps: (§2)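 Membranes from CHO cells stably transfected with the respective human opioid receptor cDNA (hMOR-, hDOR-, hKOR-CHO). Incubation in 50 mM Tris-HCl pH 7.4 with bacitracin, bestatin, leupeptin and chymostatin. Nonspecific binding is defined with 10 µM naloxone. Ki is the mean ± SD of at least two independent determinations.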

The target of assay [4] is T1, Delta-type opioid receptor. Kind of assay: Displacement of [125I]IOXY from human delta opioid receptor expressed in CHO cells. The class given is cell-based. An outline of the steps: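 Membranes from CHO cells stably transfected with the respective human opioid receptor cDNA (hMOR-, hDOR-, hKOR-CHO). Radioligand [125I]IOXY (SA 2200 Ci/mmol) labels µ, δ and κ sites. Incubation in 50 mM Tris-HCl pH 7.4 with bacitracin, bestatin, leupeptin and chymostatin. Nonspecific binding is defined with 10 µM naloxone. Ki is the mean ± SD of at least two independent determinations.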
Background: Displacement assays read how much labelled ligand stays bound in the presence of the test substance.

The target in assay [5] is Opioid receptors; mu & kappa (Homo sapiens) (UniProt P41145+P35372). The experiment in a line: Selectivity for kappa opioid receptor over mu opioid receptor. The class given is protein assay.
Opioid receptors; mu & kappa (Homo sapiens), sequence (P35372 whole entry, looked up): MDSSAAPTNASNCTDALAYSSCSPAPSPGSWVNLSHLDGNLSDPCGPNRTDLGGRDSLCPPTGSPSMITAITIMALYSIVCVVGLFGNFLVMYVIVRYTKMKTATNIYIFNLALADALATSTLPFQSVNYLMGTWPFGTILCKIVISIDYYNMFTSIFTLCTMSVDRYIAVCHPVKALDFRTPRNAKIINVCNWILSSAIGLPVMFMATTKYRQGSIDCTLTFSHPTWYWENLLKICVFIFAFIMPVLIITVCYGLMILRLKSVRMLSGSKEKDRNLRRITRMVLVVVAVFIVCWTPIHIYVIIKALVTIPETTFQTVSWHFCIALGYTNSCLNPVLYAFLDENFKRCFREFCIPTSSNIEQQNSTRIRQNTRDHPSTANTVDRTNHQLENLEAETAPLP
Opioid receptors; mu & kappa (Homo sapiens), sequence (P41145 whole entry, looked up): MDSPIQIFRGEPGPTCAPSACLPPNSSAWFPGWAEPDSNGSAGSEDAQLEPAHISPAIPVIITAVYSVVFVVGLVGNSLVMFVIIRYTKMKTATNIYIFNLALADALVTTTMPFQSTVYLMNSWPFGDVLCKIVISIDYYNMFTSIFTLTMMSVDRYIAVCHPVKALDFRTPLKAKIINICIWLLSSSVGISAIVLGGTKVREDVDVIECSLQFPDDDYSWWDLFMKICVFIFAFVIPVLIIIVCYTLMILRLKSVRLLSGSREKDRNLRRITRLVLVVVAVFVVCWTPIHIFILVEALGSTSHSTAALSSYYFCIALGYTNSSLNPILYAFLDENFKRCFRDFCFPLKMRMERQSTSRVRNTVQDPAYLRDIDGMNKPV
Assay [6] deals with T3, Kappa-type opioid receptor (Homo sapiens, UniProt P41145). The experiment in a line: Displacement of [125I]IOXY from human kappa opioid receptor expressed in CHO cells. The class given is cell-based. Put shortly:
as §2

Assay [7] concerns the target T3, Kappa-type opioid receptor. Kind of assay: Antagonist activity at human kappa opioid receptor expressed in CHO cells by [35S]GTP-gamma-S binding assay. The class given is functional, cell-based. An outline of the steps: as §1
Assay [8] has as its target T2, Mu-type opioid receptor. The experiment in a line: Antagonist activity at human mu opioid receptor expressed in CHO cells by [35S]GTP-gamma-S binding assay. The class given is functional, cell-based. An outline of the steps:
as §1

Assay [9] addresses T3, Kappa-type opioid receptor. The experiment in a line: Activity at human kappa opioid receptor expressed in CHO cells by [35S]GTP-gamma-S binding assay relative to U69593. Format: functional, cell-based. Put shortly: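 [35S]GTP-γ-S binding in hKOR-CHO cells (stably transfected human receptor). Emax is the percent stimulation relative to the maximal stimulation by U69,593 run in parallel. EC50 and Emax are the mean ± SE of at least three independent experiments. Emax is compared with U69,593 by one-way ANOVA with Dunnett's test. Drug dilutions are made in buffer with 1 mg/mL BSA, from 10 mM DMSO/2-mercaptoethanol stocks.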

Calls of active or inactive are those of the source. The calls are words filed in the database; no cut-off is given here.

For orientation: Ki means a dissociation constant, usually derived from enzyme kinetics or from competition with a known ligand. A word on the Emax: it is the size of the effect at its maximum, as opposed to the concentration needed. One may read the EC50 as the concentration needed to bring the measured effect to its halfway point. The low end stands for greater potency, the high end for weaker potency.

Opioid receptors; delta & kappa (Homo sapiens), sequence (P41143 whole entry, looked up): as the sequence (P41143 whole entry) above
Opioid receptors; delta & kappa (Homo sapiens), sequence (P41145 whole entry, looked up): as the sequence (P41145 whole entry, looked up) above
T3 sequence (P41145 whole entry): as the sequence (P41145 whole entry, looked up) above
T2 sequence (P35372 whole entry): as the sequence (P35372 whole entry, looked up) above

For `COC(=O)[C@@H]1C[C@H](OC(C)=O)C(=O)[C@H]2[C@@]1(C)CC[C@H]1C(=O)O[C@H](C3=C[C@@H](OC)O[C@H]3OC)C[C@]21C`, the figures for the Ratio Ki in assay [1] and in [5] were greater than 55 and 21, respectively. Further, the Ke in [2] was found to be 1.28 µM; in assay [7], 2370 nM. Also, the inhibitory constant (Ki) on Mu-type opioid receptor [3] is 3.74 µM; in assay [4], greater than 10 µM; in assay [6], 0.18 µM; at Mu-type opioid receptor [8], 2.93 µM.

`COC(=O)[C@@H]1C[C@H](OC(C)=O)C(=O)[C@H]2[C@@]1(C)CC[C@H]1C(=O)O[C@H]([C@@H]3C[C@@H](OC)O[C@@H]3OC)C[C@]21C`: the Ratio Ki in [1] and in assay [5] was greater than 400 each time. The compound further gave a Ke in assay [2] greater than 10 µM. Besides, the Ki on Mu-type opioid receptor [3] was greater than 10 µM; in assay [4], greater than 10 µM; in assay [6], 0.025 µM; on Mu-type opioid receptor [8], 1.37 µM. In assay [9], this compound gave a maximum response (Emax) of 95%. The same compound gave a half-maximal effective concentration (EC50) in assay [7] of 2.35 µM.

As to `COC(=O)[C@@H]1C[C@H](OC(C)=O)C(=O)[C@H]2[C@@]1(C)CC[C@H]1C(=O)O[C@H](C3CC(OC)OC3OC)C[C@]21C` (some centres not stated), the results for the Ratio Ki in [1] and in assay [5] were greater than 250 and 120, respectively. In addition, the Ki is 4.81 µM on Mu-type opioid receptor [3], greater than 10 µM in assay [4] and 0.04 µM in [6].

As to `COC(=O)[C@@H]1C[C@H](OC(C)=O)C(=O)[C@H]2[C@@]1(C)CC[C@H]1C(=O)O[C@H](C3=CC(OC)OC3OC)C[C@]21C` (some centres not stated), the Ratio Ki in assay [1] and in assay [5] was greater than 20 throughout. Moreover, the Ki on Mu-type opioid receptor [3] was greater than 10 µM; in assay [4], greater than 10 µM; in assay [6] it was 0.44 µM.

With `COC(=O)[C@@H]1C[C@H](OC(C)=O)C(=O)[C@H]2[C@@]1(C)CC[C@H]1C(=O)O[C@H](c3nc(C)no3)C[C@]21C`, the Ratio Ki in assay [1] and in assay [5] was greater than 170 each time. Also, the result in [2] was inactive. The Ki at Mu-type opioid receptor [3] is greater than 10 µM; in [4], greater than 10 µM; in [6], 0.056 µM; at Mu-type opioid receptor [8] it was 0.43 µM. This compound also had a Ke in assay [7] of 360 nM.

`COC(=O)[C@@H]1C[C@H](OC(C)=O)C(=O)[C@@H]2[C@@]3(C)C[C@@H](c4nc(C)no4)OC(=O)[C@H]3CC[C@]21C`: the Ratio Ki in [1] and in [5] was greater than 10 throughout. The Ke in assay [2] is 4.23 µM; in assay [7], 5680 nM. The Ki is greater than 10 µM on Mu-type opioid receptor [3], greater than 10 µM in [4], 0.99 µM in [6] and 1.53 µM on Mu-type opioid receptor [8].

In the case of `COC(=O)[C@@H]1C[C@H](OC(C)=O)C(=O)[C@H]2[C@@]1(C)CC[C@H]1C(=O)O[C@H](C3=C[C@@H](OC)O[C@@H]3OC)C[C@]21C`, the Ratio Ki in [1] is greater than 23; in [5], 8. Besides, the Ke in assay [2] came out at 3.28 µM; in assay [7], 9700 nM. Moreover, the Ki on Mu-type opioid receptor [3] is 3.19 µM; in [4], greater than 10 µM; in [6], 0.42 µM; at Mu-type opioid receptor [8] it was 2.32 µM.

As to `COC(=O)[C@@H]1C[C@H](OC(C)=O)C(=O)[C@@H]2[C@@](C)(CCC3CCOC3)[C@H](C(=O)O)CC[C@]21C` (some centres not stated), the Ratio Ki in [1] and in assay [5] was greater than 10 each time. Besides, the Ki on Mu-type opioid receptor [3] is greater than 10 µM; in assay [4], greater than 10 µM; in assay [6], 0.91 µM.

Regarding `COC(=O)[C@@H]1C[C@H](OC(C)=O)C(=O)[C@@H]2[C@@]3(C)C[C@@H]([C@]4(O)[C@@H](OC)O[C@@H](OC)[C@H]4O)CC(=O)[C@@H]3CC[C@]21C` [SALVINICIN B], the Ratio Ki in assay [1] and in assay [5] was 1.4 in each case. Moreover, the Ki at Mu-type opioid receptor [3] was greater than 10 µM; in [4], greater than 10 µM; in [6], 7.02 µM.

On to `COC(=O)[C@@H]1C[C@H](OC(C)=O)C(=O)[C@H]2[C@@]1(C)CC[C@H]1C(=O)O[C@H](C3=NCCO3)C[C@]21C`, for which the Ratio Ki in assay [1] and in assay [5] was greater than 30 each time. In addition, the results for the Ki (at Mu-type opioid receptor [3]; in assay [4]; in assay [6]) were greater than 10 µM, greater than 10 µM and 0.3 µM, respectively.

Take `COC(=O)[C@@H]1C[C@H](OC(C)=O)C(=O)[C@H]2[C@@]1(C)CC[C@H]1C(=O)O[C@H](C3=CC(=O)OC3O)C[C@]21C` (some centres not stated): the Ke in assay [2] stood at 2.83 µM; in assay [7] it was 440 nM; at Mu-type opioid receptor [8] it was 760 nM.

For the compound `COC(=O)[C@@H]1C[C@H](OC(C)=O)C(=O)[C@H]2[C@@]1(C)CC[C@H]1C(=O)O[C@H](C3CCOC3)C[C@]21C` (some centres not stated), the inhibition constant Ki was greater than 10 µM in assay [4] and 0.014 µM in [6].

As for `COC(=O)[C@@H]1C[C@H](OC(C)=O)C(=O)[C@H]2[C@@]1(C)CC[C@H]1C(=O)OC([C@]3(O)[C@H](OC)O[C@H](OC)[C@H]3OC(C)=O)C[C@]21C` (some centres not stated), the Ki (on Mu-type opioid receptor [3]; in [4]; in [6]) was greater than 10 µM throughout.

On to `COC(=O)[C@@H]1C[C@H](OC(C)=O)C(=O)[C@H]2[C@@]1(C)CC[C@H]1C(=O)O[C@H]([C@@H]3C[C@@H](OC)O[C@H]3OC)C[C@]21C`, for which the Ratio Ki in assay [1] and in [5] was greater than 80 throughout. For the same compound, the result (in assay [2]; in [7]; on Mu-type opioid receptor [8]) was inactive. The figures for the Ki (at Mu-type opioid receptor [3]; in assay [4]; in [6]) were greater than 10 µM, greater than 10 µM and 0.125 µM, respectively.

For `COC(=O)[C@@H]1C[C@H](O)C(=O)[C@H]2[C@@]1(C)CC[C@H]1C(=O)O[C@H](c3ccoc3)C[C@]21C` [SALVINORIN B], the Ki (on Mu-type opioid receptor [3]; in [4]) was greater than 10 µM throughout.

In the case of `COC(=O)[C@@H]1C[C@H](OC(C)=O)C(=O)[C@H]2[C@@]1(C)CC[C@H]1C(=O)OCC[C@]21C`, the Ratio Ki in [1] and in assay [5] was greater than 3 in each case. The figures for the Ki (at Mu-type opioid receptor [3]; in assay [4]; in assay [6]) were greater than 10 µM, greater than 10 µM and 3.4 µM, respectively.

Take `COC(=O)[C@@H]1C[C@H](OC(C)=O)C(=O)[C@H]2[C@@]1(C)CC[C@H]1C(=O)O[C@H](c3ccoc3Br)C[C@]21C`: the figures for the Ki (on Mu-type opioid receptor [3]; in assay [4]) were 1.45 µM and 7.62 µM, respectively. Further, in assay [9], the Emax was found to be 104%.

`COC(=O)[C@@H]1C[C@H](OC(C)=O)C(=O)[C@H]2[C@@]1(C)CC[C@H]1C(=O)O[C@H]([C@@H]3CCOC3)C[C@]21C`: the outcome (in assay [2]; at Mu-type opioid receptor [8]) was inactive. Moreover, the figures for the Ki (at Mu-type opioid receptor [3]; in assay [4]; in assay [6]) were 9.79 µM, greater than 10 µM and 0.0037 µM, respectively. Moreover, the maximal response (Emax) in assay [9] worked out at 81%. For the same compound, the midpoint of the response in assay [7], the EC50, lay at 0.75 µM.

As to `COC(=O)[C@@H]1C[C@H](OC(C)=O)C(=O)[C@H]2[C@@]1(C)CC[C@H]1C(=O)O[C@H]([C@]3(O)[C@H](OC)O[C@H](OC)[C@H]3O)C[C@]21C` [SALVINICIN A], the Ratio Ki in [1] and in assay [5] was greater than 26 throughout. Moreover, the values for the Ki (on Mu-type opioid receptor [3]; in assay [4]; in assay [6]) were greater than 10 µM, greater than 10 µM and 0.39 µM, respectively.

`COC(=O)[C@@H]1C[C@H](OC(C)=O)C(=O)[C@H]2[C@@]1(C)CC[C@H]1C(=O)OC([C@]3(O)[C@@H](OC)O[C@@H](OC)[C@H]3OC(C)=O)C[C@]21C` (some centres not stated): the Ki (at Mu-type opioid receptor [3]; in [4]; in assay [6]) was greater than 10 µM throughout.

These data come from ChEMBL document CHEMBL1145447, “Synthetic studies of neoclerodane diterpenes from Salvia divinorum: preparation and opioid receptor activity of salvinicin analogues” (J Med Chem, 2007).
